Most compounds without a hit are left out; they make up all but 4% or so of the library.
Statin myotox sup = protects C2C12 myotubes from simvastatin toxicity; ATP luminescence, 48 h; scaled: DMSO 0, geranylgeraniol control 100; rescue of ATP level, % at 7.49 µM; 0.78% of 330,000 active;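 active = mean ATP rescue above about 67%, or every replicate alone reaching that limit, limit read from the data, passing the limit was not always enough; inconclusive = no clear call, values can overlap the other calls; inactive = mean under the limit and some replicate under it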;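 also: myotubes were challenged with 10 µM simvastatin during compound exposure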
FN deposit inh = fibronectin deposition inhibition. AH1F fibroblasts, Alexa488-fibronectin deposition fluorescence, overnight. inhibition, % at 12.6 µM. 0.086% of 350,000 active;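 active = mean inhibition across replicates of 30% or more, regardless of how many single replicates reach that level; inconclusive = mean under 30% yet at least half of replicates reach 30%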;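 also: positive control wells lacked labelled fibronectin entirely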
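Assay system: AH1F fibroblasts / Quantity: 10000 cells per well / Medium: DMEM plus 2% serum, read in PBS / Reagent: labelled fibronectin 24 nM / Dosing: single dose, pinned / Times: 1 h cell attachment, overnight exposure to compound and label / Signal: fluorescence, ex 485 nm, em 525 nm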
E-selectin induc = induces E-selectin expression in human endothelial cells. 0.37% of 260,000 active. HUVEC E-selectin immunofluorescence imaging; normalized: neutral wells 0, TNF-alpha wells 100. activation, % at 7.58 µM. P16581;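 active = mean E-selectin-positive cell signal at least 10% of the positive control, reached in at least 60% of replicates, without over 20% cell loss; inconclusive = no rule given, readout overlaps actives, possibly toxicity-flagged; inactive = the rest, including those meeting only one limit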
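material = human umbilical vein endothelial cells (HUVEC), E-selectin induction | quantity = 3,000 cells/well | medium = EGM-2 growth medium on 0.1% gelatin-coated wells | technique = immunofluorescence imaging | read-out basis = % PE-positive cells | control set = TNF-alpha positive control, DMSO neutral control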
SIRT5 inh = inhibitors of human sirtuin-5 desuccinylase; inhibition, % at 15 µM; Q9NXA8; 1.1% of 330,000 active; AID 652115; Purified SirT5, succinyl-peptide AMC, trypsin-coupled fluorescence; in the data active = inhibition above about 15%; inconclusive = no clear call, values can overlap the other calls
Target sequence (Q9NXA8 whole entry, looked up): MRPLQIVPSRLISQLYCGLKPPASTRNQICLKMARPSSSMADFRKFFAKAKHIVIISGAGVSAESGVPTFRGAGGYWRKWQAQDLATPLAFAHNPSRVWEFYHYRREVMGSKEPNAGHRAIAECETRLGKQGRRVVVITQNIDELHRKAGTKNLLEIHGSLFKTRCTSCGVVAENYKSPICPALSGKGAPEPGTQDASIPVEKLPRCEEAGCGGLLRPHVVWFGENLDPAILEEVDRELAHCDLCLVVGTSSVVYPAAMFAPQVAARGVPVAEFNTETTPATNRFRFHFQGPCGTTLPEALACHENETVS
FGF22 binding = binders of recombinant human FGF22 by thermal shift; SYPRO orange fluorescence; percent of sucrose octasulfate shift, DMSO zero; activity (Tm shift, normalised), % at 9.99 µM; 1.5% of 340,000 active;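 active = mean Tm shift, scaled 0 neutral to 100 positive control, at about 1.3% or above, every replicate too, limit read from the data; inconclusive = no clear call, values can overlap the other calls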
Target sequence (Q9HCT0 whole entry, looked up): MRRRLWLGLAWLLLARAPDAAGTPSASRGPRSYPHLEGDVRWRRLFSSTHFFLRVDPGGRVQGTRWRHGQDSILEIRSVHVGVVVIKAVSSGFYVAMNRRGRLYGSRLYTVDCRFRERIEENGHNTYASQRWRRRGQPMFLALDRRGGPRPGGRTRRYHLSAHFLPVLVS
rRNA inh HTS = inhibitors of bacterial rRNA selective over humanized ribosomes | GFP signal change (wild-type ribosome), % (test concentration not listed) | E. coli WT GFP vs humanized-ribosome RFP mutants, fluorescence, 24 h; active compounds read low; DMSO median 0, no signal -100 | AID 720706 | 1.6% of 350,000 active;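 active = significant combined selectivity score with lowered wild-type GFP, culture density cut under 30%, mutant RFP and density less affected; inactive = any of these conditions unmet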
The depositor's hits bear a star; ? = inconclusive; · = not tested or not shown.

SMILES	Statin myotox sup	FN deposit inh	E-selectin induc	SIRT5 inh	FGF22 binding	rRNA inh HTS
C/C(=N/NC(=O)c1cc(C)[nH]n1)c1ccco1	·	2	7	0	0	17
CCN(c1ccc(NC(=O)COC(=O)c2ccc(C)s2)cc1)C(C)C	5	12	·	-5	43*	-27*
CCCC(=O)Nc1ccc2c(c1)C(=O)N(C)C[C@@H](OC)[C@@H](C)CN(CCC(F)(F)F)[C@@H](C)CO2	6	-4	0	2	0	3
N/C(CSc1ccc(Cl)cc1)=N\NC(=O)c1ccncc1	·	1	0	1	43*	-7
COc1ccccc1NC(=O)N[C@@H]1CC[C@H](CCNS(=O)(=O)c2ccc(Cl)cc2)O[C@@H]1CO	8	-8	0	26*	0	-5
COC(=O)CSc1nccc(C)n1	·	10	·	2	44*	·
COCc1cc(=O)[nH]c(SCC(=O)Nc2ccccc2)n1	102*	·	·	·	·	·
COc1ccc(N2C(=O)C(CC(=O)Nc3ccc(Cl)cc3)N(NC(=O)c3cccc(F)c3)C2=S)cc1 (configuration not stated)	9	-9	-1	-2	0	-17*
Cc1ccc(OCc2ccc(C(=O)NN)o2)c([N+](=O)[O-])c1	·	-4	14	3	0	1
Cc1ccc(N=c2c([N+](=O)[O-])nn(-c3ccc4c(c3)OCCO4)n2O)cc1F	·	-3	0	-1	43*	6
COC(=O)C1=C(C)OC(N)=C(C#N)C1C1CCCCC1 (configuration not stated)	4	·	·	-1	0	-21*
COc1ccc2nc(NC(=O)CSc3nnnn3C)sc2c1	·	-7	2	1	43*	13
CCCN1[C@@H]2Cn3c(cccc3=O)[C@H]1[C@@H](C(=O)Nc1ccccc1)[C@@H]2CO	3	·	0	-3	0	0
CN(C(=O)CC1C(=O)NCCN1Cc1ccccc1F)C1CCOCC1 (configuration not stated)	2	-9	·	-6	0	5
COC(=O)c1cn(Cc2ccc(C(F)(F)F)cc2)cc(F)c1=O	103*	4	·	-2	0	2
CC(C)C#Cc1ccc([C@H]2[C@@H](CO)N3C(=O)CN(C(=O)NC4CCCCC4)C[C@@H]23)cc1	·	-8	1	-3	·	-2
CCCn1c(SCC(=O)Nc2ccc3c(c2)OCO3)nc2c1c(=O)n(C)c(=O)n2C	-7	9	·	25*	·	8
Cc1ccc(-n2c(C(C)C)nc3oc4ccccc4c(=O)c3c2=O)cc1	·	5	3	-4	0	-32*
CC(C)(c1ccc(O)c([N+](=O)[O-])c1)c1ccc(O)c([N+](=O)[O-])c1	-5	12	0	-2	0	-8
COc1ccc(NS(=O)(=O)c2ccc(NC(=O)c3ccccc3Br)cc2)nn1	13	0	2	-3	0	-26*
Cc1c(C(=O)N(Cc2ccc(F)cc2)C2CCS(=O)(=O)C2)oc2ccccc12 (configuration not stated)	3	-11	·	-1	0	-23*
C[C@@H]1CN([C@@H](C)CO)C(=O)c2cc(NS(=O)(=O)c3cn(C)cn3)ccc2O[C@@H](C)CCCCO[C@H]1CN(C)C(=O)Cc1ccccc1	29	·	0	17*	0	-2
COc1ccc(S(=O)(=O)N(C)C[C@@H]2Oc3cc(C#CC4CCCCC4)ccc3S(=O)(=O)N([C@@H](C)CO)C[C@@H]2C)cc1	-18	-12	0	1	0	10
COc1ccc(C(=O)Oc2ccc(/C=N/O)cc2)cc1	3	-11	·	7	·	-26*
C[C@H]1CN([C@@H](C)CO)C(=O)c2cccc(NC(=O)Nc3ccc(F)cc3)c2O[C@@H]1CN(C)Cc1ccncc1	0	·	-10	-2	0	-4
SMILES	Statin myotox sup	FN deposit inh	E-selectin induc	SIRT5 inh	FGF22 binding	rRNA inh HTS
COc1ccc2c3c([nH]c2c1)[C@@H](CO)N(C(=O)Nc1ccccc1F)CC31CN(C(=O)C2CC2)C1	·	·	·	·	·	0
CC(=O)N(C)C[C@H]1Oc2ncc(C3=CCCC3)cc2C(=O)N([C@H](C)CO)C[C@H]1C	-10	-1	0	34*	0	0
COCC#Cc1ccc2c(c1)O[C@@H](CN(C)S(C)(=O)=O)[C@@H](C)CN([C@@H](C)CO)S2(=O)=O	-7	-9	0	-2	0	-3
CCOC1=C/C(=C/c2c(N)n3nc(CC(=O)N4CCCC4)sc3nc2=O)C=CC1=O	11	4	·	-2	0	0
CN1C(=O)c2cc(NC(=O)c3cccc(C(F)(F)F)c3)ccc2OC[C@H]2O[C@@H](CC(=O)NCCN3CCCC3)CC[C@H]21	-4	-11	0	-7	0	2
COC(=O)C1=C(C)OC(N)=C(C#N)C1c1ccccc1 (configuration not stated)	-11	-5	1	·	·	·
COc1ccc(/C=N/NC(=O)Nc2cccc3nsnc23)c(OC)c1	-3	·	·	·	·	·
CN(CC(=O)Nc1ccc(Cl)cc1)CC(=O)Nc1cc(Cl)ccc1C#N	36	·	·	-6	0	-38*
CO[C@H]1CN(C)C(=O)c2cc(NC(C)=O)ccc2OC[C@@H](C)N(C(=O)c2cccnc2)C[C@@H]1C	-8	1	0	2	0	2
COc1ccc(Cl)cc1NC(=O)c1c(-c2ccccc2)noc1C	-7	·	·	·	·	·
CCC1(CC)Cc2ccccc2C(=C(C#N)C#N)N1	·	7	·	·	·	·
NC(=O)c1cc(C(=O)c2ccc(Cl)cc2Cl)c[nH]1	-1	2	0	-2	44*	-13

Screens as filed in PubChem.
